This is an account of results in ChEMBL document CHEMBL1126042, “Reversible inhibitors of the gastric (H+/K+)-ATPase. 2. 1-Arylpyrrolo[3,2-c]quinolines: effect of the 4-substituent” (J Med Chem, 1992).

For test [1], the system named is Rattus norvegicus. Nature of the test: Percentage inhibition of rat gastric secretion following 10 uM/Kg i.v.
Test [2] addresses T1, Potassium-transporting ATPase (Rattus norvegicus, UniProt P09626). Nature of the test: Inhibition of rat isolated gastric (H(+)/K(+))-ATPase. The format is tissue-based, Stomach. In outline:
(§1)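 (H+/K+)-ATPase activity measured in lyophilized gastric vesicles; compounds dissolved in DMSO, then diluted into pH 7.0 buffer. IC50 given as mean ± range (n = 2) or as a single observed value (n = 1).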

Test [3] has as its system Rattus norvegicus. As to the kind of experiment: The compound was evaluated for the percentage inhibition of rat gastric secretion at a dose of 10 umol/kg on intravenous administration. The format is functional. The settings on record: Stomach.
For test [4], the target named is T2, Potassium-transporting ATPase (Rattus norvegicus) (UniProt P09626+P18598). As to the kind of experiment: The compound was evaluated for the inhibition of gastric H+/K+ ATPase at 10 uM. The format is tissue-based. The settings on record: Stomach.
Test [5] concerns the target T1, Potassium-transporting ATPase. Nature of the test: The compound was evaluated for the inhibition of gastric H+/K+ ATPase. The format is tissue-based, Stomach. The essentials: as §1
Test [6] has as its system Rattus norvegicus. As to the kind of experiment: The compound was evaluated for the gastric antisecretory activity in the lumen-perfused rat on intravenous administration. The format is functional. The following applies: Stomach.
For test [7], the system named is Canis familiaris. As to the kind of experiment: The compound was evaluated for the gastric antisecretory activity in the Heidenhain pouch dog for a dose of 1 umol/kg on intravenous administration. The format is functional. The following applies: Canis lupus familiaris, Stomach. The essentials:
(§2)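 Conscious Heidenhain pouch dogs dosed intravenously; inhibition of gastric acid secretion measured.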

Test [8] concerns Rattus norvegicus. Nature of the test: The compound was evaluated for the percentage inhibition of rat gastric secretion at a dose of 10 umol/kg on intravenous administration; d = Compound was too insoluble for intravenous administration. The settings on record: Stomach. The format is functional, organism-based.
Test [9] has as its system Canis familiaris. Nature of the test: The compound was evaluated for the gastric antisecretory activity in the Heidenhain pouch dog for a dose of 1 umol/kg on intravenous administration. The format is functional. The settings on record: Canis lupus familiaris, Stomach. The essentials: as §2
The subject of test [10] is Canis familiaris. Nature of the test: The compound was evaluated for the gastric antisecretory activity in the Heidenhain pouch dog for a dose of 4 umol/kg on intravenous administration. The format is functional. The following applies: Canis lupus familiaris, Stomach. In outline: as §2
In test [11] the target is T2, Potassium-transporting ATPase (Rattus norvegicus). As to the kind of experiment: The compound was evaluated for the inhibition of gastric (H(+)/K(+))-ATPase at 30 uM. The following applies: Stomach.
The target is the same in test [12]. Nature of the test: The compound was evaluated for the inhibition of gastric H+/K+ ATPase at 100 uM. The format is tissue-based. The following applies: Stomach.
Test [13] has the same target. Nature of the test: The compound was evaluated for the inhibition of gastric (H(+)/K(+))-ATPase at 100 uM. The format is protein-complex assay. The following applies: Stomach.
The target in test [14] is Potassium-transporting ATPase (Rattus norvegicus, UniProt P09626+P18598). Nature of the test: The compound was evaluated for the inhibition of gastric (H(+)/K(+))-ATPase; Compound was insoluble. The format is protein-complex assay, Stomach. In outline: as §1
Chain of Potassium-transporting ATPase (Rattus norvegicus, UniProt P09626+P18598) (P09626 whole entry): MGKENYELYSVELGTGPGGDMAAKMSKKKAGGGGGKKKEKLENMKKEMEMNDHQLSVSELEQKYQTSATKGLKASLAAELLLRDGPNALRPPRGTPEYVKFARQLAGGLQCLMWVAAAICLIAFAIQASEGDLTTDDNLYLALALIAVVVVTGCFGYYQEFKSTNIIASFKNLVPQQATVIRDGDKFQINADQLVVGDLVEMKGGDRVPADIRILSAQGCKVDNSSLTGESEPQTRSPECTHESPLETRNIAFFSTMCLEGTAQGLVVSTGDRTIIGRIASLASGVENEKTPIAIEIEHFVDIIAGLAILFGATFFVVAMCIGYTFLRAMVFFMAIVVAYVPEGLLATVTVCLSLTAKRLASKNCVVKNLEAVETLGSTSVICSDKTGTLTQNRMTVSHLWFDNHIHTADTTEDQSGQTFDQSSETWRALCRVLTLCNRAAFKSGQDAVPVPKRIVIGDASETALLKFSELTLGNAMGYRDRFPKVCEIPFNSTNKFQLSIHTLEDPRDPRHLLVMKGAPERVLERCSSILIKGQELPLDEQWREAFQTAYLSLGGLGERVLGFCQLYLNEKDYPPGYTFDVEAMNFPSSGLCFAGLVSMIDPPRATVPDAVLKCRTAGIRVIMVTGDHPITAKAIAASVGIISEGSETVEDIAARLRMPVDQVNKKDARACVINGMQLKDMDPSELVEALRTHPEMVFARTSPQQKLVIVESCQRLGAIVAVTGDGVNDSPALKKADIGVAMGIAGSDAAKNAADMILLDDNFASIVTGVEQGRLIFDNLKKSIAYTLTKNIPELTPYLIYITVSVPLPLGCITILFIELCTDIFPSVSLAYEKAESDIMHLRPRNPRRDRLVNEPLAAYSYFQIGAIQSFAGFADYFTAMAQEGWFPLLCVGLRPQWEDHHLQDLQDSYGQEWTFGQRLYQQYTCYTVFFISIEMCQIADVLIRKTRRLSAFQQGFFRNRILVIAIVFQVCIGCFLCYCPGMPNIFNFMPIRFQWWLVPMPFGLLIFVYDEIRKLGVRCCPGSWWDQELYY
Chain of Potassium-transporting ATPase (Rattus norvegicus, UniProt P09626+P18598) (P18598 whole entry): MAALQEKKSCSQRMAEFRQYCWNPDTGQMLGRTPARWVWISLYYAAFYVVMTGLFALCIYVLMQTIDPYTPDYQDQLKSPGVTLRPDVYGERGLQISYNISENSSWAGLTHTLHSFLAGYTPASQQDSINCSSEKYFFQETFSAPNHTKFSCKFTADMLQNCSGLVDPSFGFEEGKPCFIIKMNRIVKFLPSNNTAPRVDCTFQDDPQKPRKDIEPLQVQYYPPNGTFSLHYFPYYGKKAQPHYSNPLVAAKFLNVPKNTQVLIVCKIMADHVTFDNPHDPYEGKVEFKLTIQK

T1 sequence (P09626 whole entry): as the sequence (P09626 whole entry) above
T1 sequence (P18598 whole entry, further chain): as the sequence (P18598 whole entry) above

The Inhibition is the drop in the measured response relative to a control, in per cent. A high value points to a strong effect. Usually IC50 stands for the concentration that gives 50% inhibition. Read a high IC50 as a need for much substance. For the compound `CNc1nc2c(OC)cccc2c2c1CCN2c1ccccc1C`, the Inhibition with Rattus norvegicus [1] came out at 49%. In [2], this compound gave a concentration for half-maximal inhibition (IC50) of 250 nM.
The matching figures for `COc1ccccc1N1CCc2c(N)nc3c(OC)cccc3c21`: 20% and 440 nM.
The matching figures for `COc1ccccc1N1CCc2cnc3c(OC)cccc3c21`: 31% and 1290 nM.
The inhibition in vivo is the percentage by which the read-out fell short of the control. Lower therefore signals little suppression. For orientation: inhibition means the change of the read-out against control, counted positive when it falls. A low value points to little suppression. Consider `Cc1ccccc1N1CCc2c(Cl)nc3c(C)cccc3c21`, for which, in the test with Rattus norvegicus [3], the inhibition in vivo at 10 µmol/kg came out at 15%. In test [4], the inhibition was found to be 25%.
In the test with Rattus norvegicus [1], `Cc1ccccc1-n1ccc2c(NCCO)nc3c(C)cccc3c21` returned an Inhibition of 48%. Besides, in test [2], the IC50 was 170 nM.
The compound `COc1ccccc1N1CCc2c(Cl)nc3c(OC)cccc3c21` yielded an inhibition in vivo at 10 µmol/kg in the test on Rattus norvegicus [3] of 19%. Further, the IC50 in test [5] was determined as 10700 nM.
For orientation: ED50 means the dose that gives a 50% effect, or the effect in half of the subjects. `Cc1ccccc1N1CCc2c(N)nc3c(C)cccc3c21` had an Inhibition with Rattus norvegicus [1] of 63%. In the test on Rattus norvegicus [6], this compound showed an ED50 of 4.3 µmol/kg. In the test on Canis familiaris [7], this compound displayed an inhibition in vivo at 1 µmol/kg of 53%. The compound further showed an IC50 in test [2] of 220 nM.
In the test on Rattus norvegicus [1], `Cc1ccccc1N1CCc2c(CO)nc3ccccc3c21` came in with an Inhibition of 33%. This compound also yielded an IC50 in [2] of 1230 nM.
For the compound `COc1cccc2c3c(c(NCCO)nc12)CCN3c1ccccc1C`, in the test with Rattus norvegicus [1], the Inhibition was 67%. Also, in test [2], the IC50 was found to be 280 nM.
As for `Cc1ccccc1N1CCc2c(NC(N)=O)nc3c(C)cccc3c21`, in the test on Rattus norvegicus [8], the inhibition entry was “Too insoluble”. This compound yielded an IC50 in [2] of 1990 nM.
In turn, `Cc1ccccc1N1CCc2cnc3c(C)cccc3c21` had an Inhibition with Rattus norvegicus [1] of 47%. In the test on Rattus norvegicus [6], the ED50 amounted to 16.2 µmol/kg. The same compound yielded a half-inhibitory concentration (IC50) in test [2] of 980 nM.
Turning to `COc1ccccc1N1CCc2c(O)nc3c(OC)cccc3c21`, the inhibition result in the test on Rattus norvegicus [8] is recorded as “Too insoluble”.
The compound `CNc1nc2c(C)cccc2c2c1CCN2c1ccccc1C` returned an Inhibition with Rattus norvegicus [1] of 72%. In addition, the 50% effect level in the test on Rattus norvegicus [6] (ED50) was put at a dose of 2.8 µmol/kg. The compound also showed an inhibition in vivo at 1 µmol/kg with Canis familiaris [9] of 67%. In the test on Canis familiaris [10], this compound registered an inhibition in vivo at 4 µmol/kg of 95%. Also, the 50% inhibitory concentration (IC50) in test [2] stood at 180 nM.
Take `Cc1ccccc1N1CCc2c(N(C)C)nc3c(C)cccc3c21`: the Inhibition with Rattus norvegicus [1] is on record as 56%. The same compound registered an ED50 with Rattus norvegicus [6] of 7.2 µmol/kg. This compound registered an IC50 in [2] of 1030 nM.
The compound `COc1ccccc1N1CCc2c1c1cccc(OC)c1[nH]c2=O` yielded an IC50 in test [2] of 33400 nM.
Consider `Cc1ccccc1-n1ccc2c(NCCCCO)nc3c(C)cccc3c21`, for which the Inhibition in the test on Rattus norvegicus [1] came out at 47%. In test [2], this compound gave a 50% inhibitory concentration (IC50) of 220 nM.
In the case of `CNC(=O)Nc1nc2c(C)cccc2c2c1CCN2c1ccccc1C`, the inhibition result in the test on Rattus norvegicus [8] is listed as “Too insoluble”. Moreover, the IC50 in test [2] came to 4970 nM.
For the compound `Cc1ccccc1N1CCc2c1nc1c(C)cccc1c2Nc1ccccc1`, the Inhibition with Rattus norvegicus [1] is listed as 0%. The compound further registered a concentration for half-maximal inhibition (IC50) in [2] of 1100 nM.
`CSc1nc2c(C)cccc2c2c1CCN2c1ccccc1C`: the inhibition result with Rattus norvegicus [8] is “Too insoluble”; in test [11], 0%.
`Cc1ccccc1-n1ccc2c(Cl)nc3c(C)cccc3c21`: the values for the inhibition in test [12] and in [4] were 30% and 2%, respectively.
Turning to `Cc1ccccc1N1CCc2c1nc1c(C)cccc1c2Cl`, the inhibition in test [13] came to 8%.
`CNc1nc2c(C)cccc2c2c1ccn2-c1ccccc1C` showed an Inhibition with Rattus norvegicus [1] of 61%. This compound returned an IC50 in test [2] of 290 nM.
For `Cc1ccccc1-n1ccc2c(NCCCO)nc3c(C)cccc3c21` the same measures were 30% and 410 nM.
In the case of `COc1cccc2c1nc(C)c1ccn(-c3ccccc3C)c12`, the Inhibition in the test with Rattus norvegicus [1] is recorded as 48%. The same compound showed an ED50 with Rattus norvegicus [6] of 7.08 µmol/kg. For the same compound, the IC50 in [2] was found to be 640 nM.
As for `CNc1nc2c(C)cccc2c2c1CCN2c1ccc(OC)cc1C`, the Inhibition in the test on Rattus norvegicus [1] was 67%. Besides, the IC50 in test [2] was found to be 280 nM.
As for `COc1nc2c(C)cccc2c2c1CCN2c1ccccc1C`, the inhibition entry was “Too insoluble” with Rattus norvegicus [8] and 0% in [11].
The compound `CCOC(=O)c1cc(Nc2ccccc2C)c2cccc(OC)c2n1` had an ED50 in the test on Rattus norvegicus [6] of 8.2 µmol/kg. For the same compound, in [2], inhibition was half-maximal at 850 nM (IC50).
For `COc1cccc2c3c(c(C(=O)Nc4ccccc4C)nc12)CCN3c1ccccc1C`, in [14], the IC50 result was “Insoluble”.
